Source: publication PMC9898131 (Nature chemical biology, 2022)

Target: COQ8A^NΔ250 (Homo sapiens, UniProt Q8NI60)
Assay: Differential scanning fluorimetry
Format: binding
Conditions: 100 μM inhibitor, 10 μM COQ8A^NΔ250
In short: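 Recombinant COQ8A^NΔ250 purified on cobalt IMAC resin, exchanged into 20 mM HEPES pH 7.2, 300 mM NaCl, 10% glycerol, 5 mM BME. They were spun briefly, then kept 10 min at room temperature in the dark before melting.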

COQ8A^NΔ250, sequence (Q8NI60 251-647 limits assumed, stated change not applied): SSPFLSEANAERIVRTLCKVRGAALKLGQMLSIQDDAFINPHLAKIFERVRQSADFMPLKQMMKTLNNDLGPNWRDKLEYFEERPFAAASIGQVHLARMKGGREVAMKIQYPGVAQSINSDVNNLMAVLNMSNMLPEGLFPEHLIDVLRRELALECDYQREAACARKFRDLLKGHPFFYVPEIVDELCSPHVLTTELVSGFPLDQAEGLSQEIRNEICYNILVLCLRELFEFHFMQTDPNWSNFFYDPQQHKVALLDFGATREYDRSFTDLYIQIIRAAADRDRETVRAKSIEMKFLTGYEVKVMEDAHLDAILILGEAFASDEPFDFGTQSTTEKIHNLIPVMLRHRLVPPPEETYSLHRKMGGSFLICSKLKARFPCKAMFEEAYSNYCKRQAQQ

## C#Cc1cccc(Nc2ncnc3cc(OCCOC)c(OCCOC)cc23)c1 [erlotinib]
  COQ8A melting temperature increase (ΔTm): weak-binding control
